The source made the active and inactive calls. The rule behind the calls is not given here.
Legend:
[1] = biological target: T1, Myeloblastin (Homo sapiens) (UniProt P24158); assay: Inhibition of human neutrophil proteinase 3 assessed as residual activity at 8.62
T1 sequence (whole entry): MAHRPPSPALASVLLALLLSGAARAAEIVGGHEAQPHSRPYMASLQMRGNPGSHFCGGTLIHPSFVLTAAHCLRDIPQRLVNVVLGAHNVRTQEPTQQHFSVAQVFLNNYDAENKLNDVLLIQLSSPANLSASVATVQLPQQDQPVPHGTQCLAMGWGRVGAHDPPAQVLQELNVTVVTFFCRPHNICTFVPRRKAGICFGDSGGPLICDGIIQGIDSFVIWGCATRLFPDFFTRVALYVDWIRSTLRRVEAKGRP
Procedure, shortened: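 Human proteinase 3 (final 34.5 nM) was added with DTNB to 0.1 M HEPES/0.5 M NaCl, pH 7.25, containing inhibitor (final 8.62 μM, from DMSO) and Boc-Ala-Ala-NVa-SBzl. Absorbance at 410 nm was followed for 2 min against a DMSO-only hydrolysis control. % remaining activity = (v/vo)×100, mean of duplicate or triplicate runs.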

[2] = biological target: T2, Neutrophil elastase (Homo sapiens) (UniProt P08246); assay: Ratio of Kinact to Ki for human neutrophil elastase
T2 sequence (whole entry): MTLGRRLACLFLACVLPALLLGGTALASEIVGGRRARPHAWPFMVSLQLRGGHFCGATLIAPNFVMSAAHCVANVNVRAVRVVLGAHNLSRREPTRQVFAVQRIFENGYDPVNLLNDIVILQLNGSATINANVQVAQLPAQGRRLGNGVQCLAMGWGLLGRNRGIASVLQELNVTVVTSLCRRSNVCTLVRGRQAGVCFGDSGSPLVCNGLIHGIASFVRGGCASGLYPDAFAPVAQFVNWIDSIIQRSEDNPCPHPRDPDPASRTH
Procedure, shortened: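 Progress-curve method: 10 nM HNE, MeOSuc-AAPV p-nitroanilide (105 μM) and inhibitor at several inhibitor-to-enzyme ratios in 0.1 M HEPES/0.5 M NaCl, pH 7.25, 2.5% DMSO. p-Nitroaniline release was monitored continuously at 410 nm. kobs came from nonlinear fitting of absorbance versus time; kinact/KI = kobs/[I], corrected for substrate concentration. Determined in duplicate.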

[3] = biological target: T2, Neutrophil elastase (Homo sapiens); assay: Inhibition of human neutrophil elastase at 7 uM; settings: TDE = time-dependent effect
Procedure, shortened: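 HNE (700 nM) incubated with inhibitor (7 μM) in 0.1 M HEPES/0.5 M NaCl, pH 7.25, 1% DMSO, in a constant-temperature bath. Aliquots were taken at intervals and added to MeOSuc-Ala-Ala-Pro-Val p-nitroanilide. Residual activity was read as absorbance at 410 nm over 60 s and expressed as percent remaining activity versus time.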

SMILES | percent remaining activity [1] | Ratio [2] | inhibition [3]
CC(C)C[C@H]1C(=O)N(COC(=O)CCc2ccccc2)S(=O)(=O)N1Cc1ccccc1 | inactive | 3200 | 
CC(C)C[C@H]1C(=O)N(COC(=O)c2ccccc2O)S(=O)(=O)N1C | inactive | 336000 | 
CC(C)C[C@H]1C(=O)N(COC(=O)CCc2ccccc2)S(=O)(=O)N1C | inactive | 296000 | 
CC(C)Cc1ccc(C(C)C(=O)OCN2C(=O)[C@H](CC(C)C)N(C)S2(=O)=O)cc1 (some centres undefined) | inactive | 201000 | 
CC(C)C[C@H]1C(=O)N(COC(=O)Cc2ccccc2Nc2c(Cl)cccc2Cl)S(=O)(=O)N1Cc1ccccc1 | inactive | 1330 | tde
CC(C)C[C@H]1C(=O)N(COC(=O)c2ccccc2O)S(=O)(=O)N1Cc1ccccc1 | inactive | 1.09e+06 | 
CC(=O)Oc1ccccc1C(=O)OCN1C(=O)[C@H](CC(C)C)N(C)S1(=O)=O | inactive | 419000 | 
CC(C)C[C@H]1C(=O)N(COC(=O)C(C)c2ccc(Oc3ccccc3)cc2)S(=O)(=O)N1C (some centres undefined) | inactive | 501000 | 
CC(C)C[C@H]1C(=O)N(COC(=O)Cc2ccccc2)S(=O)(=O)N1Cc1ccccc1 | inactive | 63800 | 
CC(C)C[C@H]1C(=O)N(COC(=O)Cc2ccccc2)S(=O)(=O)N1C | inactive | 357000 | 
CC(C)C[C@H]1C(=O)N(COC(=O)Cc2ccccc2Nc2c(Cl)cccc2Cl)S(=O)(=O)N1C | inactive | 981000 | tde

Now from value to compound:

percent remaining activity [1] | Ratio [2] | inhibition [3] | SMILES
inactive | 1.06e+06 |  | CC(=O)Oc1ccccc1C(=O)OCN1C(=O)[C@H](CC(C)C)N(Cc2ccccc2)S1(=O)=O
inactive | 540000 |  | CC(C)C[C@H]1C(=O)N(COC(=O)C(C)c2ccc(C(=O)c3ccccc3)cc2)S(=O)(=O)N1C (some centres undefined)
inactive | 1580 |  | CC(C)Cc1ccc(C(C)C(=O)OCN2C(=O)[C@H](CC(C)C)N(Cc3ccccc3)S2(=O)=O)cc1 (some centres undefined)
inactive | 1770 |  | CC(C)C[C@H]1C(=O)N(COC(=O)C(C)c2ccc(Oc3ccccc3)cc2)S(=O)(=O)N1Cc1ccccc1 (some centres undefined)
inactive | 31000 |  | CC(C)C[C@H]1C(=O)N(COC(=O)C(C)c2ccc(C(=O)c3ccccc3)cc2)S(=O)(=O)N1Cc1ccccc1 (some centres undefined)

Reference: ChEMBL document CHEMBL1221393, “Effects of structure on inhibitory activity in a series of mechanism-based inhibitors of human neutrophil elastase” (Bioorg Med Chem, 2010)
